Only some compounds are listed: those with a hit (about 3.5% of all), similar ones and a draw of the others.
MEKK2 WT-MEK5 – raises or lowers MEK5 binding to wildtype human MEKK2 PB1 domain. Q9Y2U5. bead flow cytometry, Alexa488-MEK5 binding to MEKK2 WT; actives lie on both sides. binding response (% of control), % at 10 µM. 1.1% of 290,000 active. AID 1531; in the data active = binding response below about 67% or above about 130%
MEKK2 mut-MEK5 – signal of MEK5 binding to mutant human MEKK2 PB1 domain | percent response, % at 10 µM | 0.35% of 290,000 active | bead flow cytometry, Alexa488-MEK5 binding to MEKK2 mutant; in the data active = percent response above about 24%, passing the limit was not always enough
ABCG2 inh – human ABCG2 inhibition, ABCB1 as counter-screen | Q9UNQ0 | IgMXP3 cells, JC-1 efflux, flow cytometry | inhibition, % at 6.6 µM | 0.1% of 190,000 active | AID 1325;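 active = inhibition above 80%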;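 note: 0% = DMSO and 100% = nicardipine control wells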
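Measure – % inhibition of efflux relative to nicardipine and DMSO · Test system – ABCG2 IgMXP3 and barcoded ABCB1 CCRF-Adr cell mix · Control set – nicardipine as high control, DMSO as low control · Compound – one concentration, 6.6 µM final · Signal – flow cytometry of retained JC-1 fluorescence · Timing – 10 min exposure at 25 °C with rotation, no wash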
MEKK3 PB1 HTS – modulators (inhibitors or enhancers) of MEK5 binding to human MEKK3 PB1 domain; AID 1529; binding response (% of control), % at 10 µM; 1.4% of 290,000 active; bead-based flow cytometry, Alexa488-MEK5 binding to MEKK3; actives lie on both sides; 0 = blocked by unlabeled MEK5, 100 = vehicle;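 active = binding response more than 3 SD above or below the average of its plate-row segment, actives on both sides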;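 note: Alexa488 bead fluorescence after subtracting the streptavidin-only scavenger bead signal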
ABCB1 inh – human ABCB1 inhibition, ABCG2 as counter-screen | CCRF-Adr cells, JC-1 efflux, flow cytometry | inhibition, % at 6.6 µM | P08183 | 0.067% of 190,000 active | AID 1326; in the data active = inhibition above about 40%;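 note: 0% = vehicle and 100% = reference inhibitor; higher value means more JC-1 retained so stronger ABCB1 efflux block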
WT yeast gro inh – growth inhibition of WT yeast, mitochondrial fusion screen | inhibition, % at 10 µM | 2.1% of 190,000 active | mitochondrial fusion phenotypic screen, WT strain; in the data active = inhibition above about 58%; tested in S. cerevisiae
The depositor's hits bear a star; x = not tested or not shown.

SMILES	MEKK2 WT-MEK5	MEKK2 mut-MEK5	ABCG2 inh	MEKK3 PB1 HTS	ABCB1 inh	WT yeast gro inh
CCc1ccc(NC(=S)N(CCCN2CCOCC2)Cc2ccccn2)cc1	110.0	1.0	8.6	107.0	0.3	-14.2
CN1Cc2sc(NC(=S)NC(=O)c3ccccc3)c(C#N)c2CC1(C)C	-14.0*	11.0	x	93.0	x	x
Cc1ccc(-c2[nH]c3ccccc3c2C(C[N+](=O)[O-])c2ccco2)cc1 (configuration not stated)	103.0	-1.0	2.1	104.0	0.2	68.8*
CC(/C=N/NC(=O)NC1CCCCC1)=C\c1ccccc1	98.0	1.0	16.8	101.0	1.6	43.1
CCCCCC1CCC(c2n[nH]c(=S)n2C)CC1 (configuration not stated)	99.0	-1.0	-2.0	103.0	-0.6	65.1*
Cc1cccc2sc(N(CCN(C)C)C(=O)c3ccc4ccccc4c3)nc12	117.0	18.0	x	100.0	x	x
CCS(=O)(=O)CCSc1nc2c(cc1C#N)CCCC2	104.0	5.0	7.7	105.0	1.4	60.6*
Cc1cc(C)c2nc(NNC(=O)c3cc(-c4cccs4)nc4ccccc34)sc2c1	93.0	-5.0	-1.9	107.0	-1.0	63.7*
CCN1C(=O)/C(=C\C=C\c2ccccc2[N+](=O)[O-])SC1=S	69.0	-4.0	-1.2	88.0	-0.5	3.8
O=C(O)c1nc(NCCc2ccccc2)ncc1Cl	97.0	-1.0	x	102.0	x	x
Cc1ccc(Sc2ncnc3onc(C)c23)c(C)c1	101.0	1.0	-0.9	102.0	0.1	60.6*
O=C(NN1C(=O)/C(=C/c2ccc(O)cc2)SC1=S)c1cccc(O)c1	100.0	16.0	x	106.0	x	x
CN(Cc1ccsc1)C(=O)Cn1cc(Br)ccc1=O	105.0	1.0	x	101.0	x	x
CC(C)=CCN1CCNC(=O)C1CC(=O)NCc1nc(C)c(C)s1 (configuration not stated)	102.0	-2.0	4.1	100.0	0.2	11.5
COc1ccc(C(=O)N(Cc2nc(-c3ccc(C)cc3)no2)C2CCCCC2)cc1OC	105.0	0.0	3.1	113.0	1.1	64.9*
Fc1cccc(-c2cc3nc4c(c(N5CCC6(CC5)OCCO6)n3n2)CCCC4)c1	84.0	-16.0	41.5	83.0	17.5	68.7*
O=C(CCSc1nc(-c2ccco2)cc(C(F)(F)F)n1)N1CCN(c2ccccc2)CC1	86.0	-10.0	5.4	93.0	0.6	61.8*
O=C(CC12CC3CC(CC(C3)C1)C2)NC(=S)NCc1ccco1	97.0	-6.0	6.0	100.0	4.8	73.4*
Nc1nc(Cl)cc(N2CCC(c3cc(-c4ccc(Cl)cc4)n[nH]3)CC2)n1	106.0	6.0	0.4	105.0	0.2	11.7
N/C(Cc1ccccc1)=N\OC(=O)c1cccc2ccccc12	100.0	3.0	4.5	104.0	1.5	81.2*
CCO[C@H]1OC(C(=O)Nc2ccccc2)=C[C@@H](c2csc3ccccc23)[C@@H]1CCCO	103.0	5.0	4.8	106.0	2.0	71.6*
O=C(O)c1ccc(N=C2SCC(=O)N2Cc2ccccc2)cc1	99.0	-3.0	0.3	101.0	0.1	-8.8
COCCn1c(C(=O)N2CCCC2)cc2c1C[C@H]1CN(C(=O)c3ccccc3)[C@@](Cc3ccc(F)cc3)(C(=O)OC)[C@@H]21	96.0	-4.0	3.2	90.0	5.3	-2.0
Cc1cccc(C)c1NC(=O)CCCCCC1NC(=O)NC1C (configuration not stated)	107.0	2.0	3.0	104.0	0.4	-7.2
Cc1nn(C(=O)C2CC2)c(C)c1Sc1ccc(Cl)cc1	102.0	4.0	-0.4	100.0	0.1	79.5*
Cc1cc(C)n(C(=O)CCCn2nc(C)c([N+](=O)[O-])c2C)n1	86.0	-11.0	7.2	88.0	0.5	-4.4
Cc1ccc(-c2nnc(SCC(=O)NC3CCS(=O)(=O)C3)nc2-c2ccc(C)cc2)cc1 (configuration not stated)	89.0	-2.0	17.4	88.0	3.4	22.1
CC(c1ccccc1)N(CC(=O)NC1CCCCC1)S(=O)(=O)c1cccc(C(F)(F)F)c1 (configuration not stated)	95.0	-2.0	0.0	100.0	2.0	69.5*
Oc1ccc(N=Nc2nc(-c3ccccc3)c(-c3ccccc3)[nH]2)cc1	91.0	-2.0	-14.1	96.0	-0.8	92.3*
COc1ccc2c(c1)CCc1cnc(N)nc1-2	99.0	2.0	23.3	102.0	0.4	-0.6

Source: PubChem BioAssay
